This is an account of results in PubChem BioAssay.

Experiment [1] in a line: inhibitors of TNFa-induced NFkB p65 translocation, primary screen, imaging, HUVEC, MLSMR starter and 10KST1 sets (AID 438;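 active means inhibition above 20% together with a positive visual image hit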;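 further: compound added about 3h40 before a 20 min TNFalpha stimulation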;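 on inhibition: signal is the nuclear over cytoplasmic p65 intensity ratio per well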). The following applies: HUVEC TNFa-induced p65 nuclear translocation; cell count: measured here: nuclei count (cytotoxicity indicator), at 2.08 µM; inhibition: at 2 µM, stronger effect = higher value, 0% TNFa-plus-vehicle, 100% no-TNFa wells.
The nature of experiment [2]: inhibitors of mutant huntingtin aggregation, primary screen, imaging, exon1htt(103Q)mCFP cells, high-content imaging (AID 483;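 active means visual image review flags a hit and inhibition of aggregation exceeds 20%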;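 further: compound exposure lasted 3 days before fixation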;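 on nuclei count: percent of the per-plate median nuclei count of sample wells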). The following applies: exon1htt(103Q)mCFP cell line, aggregate imaging, at 2 µM; inhibition of aggregation: stronger effect = higher value; nuclei count: measured here: cell count, toxicity.
Experiment [3] in a line: inhibitors of E-selectin induction by TNFa, primary screen, imaging, HUVEC, immunofluorescence, MLSMR starter and 10KST1 sets (AID 487;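 active means visually confirmed hit in the image check and inhibition above 20%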;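 on inhibition: signal is fraction of cell area covered by stained E-selectin grains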;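 on nuclei count: 100% = median nuclei count of all wells on the same plate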). The following applies: HUVEC TNFalpha-induced E-selectin immunofluorescence imaging, at 2 µM; inhibition: stronger effect = higher value; nuclei count: measured here: cell number, toxicity.
The target of experiment [4] is Voltage-gated potassium channel subunit beta-2 (Rattus norvegicus) (UniProt P62483). The experiment can be described thus: KvBeta enzyme negative modulators, primary screen, biochemical, NADPH fluorescence (AID 622;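 active means fluorescence slope higher than the sample average by over 3 SD, cut at about -0.22 in these data, passing the limit was not always enough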;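 further: slope of raw intensity against log time taken from 70 to 1610 s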). The following applies: recombinant KvBeta, 4-cyanobenzaldehyde reduction, at 10 µM, stronger effect = higher value.
Experiment [5] has the same target. The experiment can be described thus: KvBeta positive modulators, primary screen, biochemical, NADPH fluorescence (AID 623).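 Further: fluorescence intensity change per second fitted from 20 to 320 s.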 The following applies: Recombinant KvBeta, NADPH fluorescence decrease slope, 10 min; at 10 µM; stronger effect = lower value.
Experiment [6] addresses Alpha-2C adrenergic receptor (Homo sapiens) (UniProt P18825). Nature of the experiment: modulators of alpha2C/GIRK thallium flux, primary screen, cell-based, HEK293 alpha2C/GIRK1/2 (AID 624;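 active means fluorescence slope after compound addition differing from the mean of all screened samples at 99.7% confidence, in either direction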;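 further: slope of fluorescence ratio to pre-addition baseline per second over 15 to 24 s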). The following applies: thallium flux BTC fluorescence, at 10 µM, actives lie on both sides.
The nature of experiment [7]: inhibitors of larval lipid processing in zebrafish, primary screen, whole organism, PED6 fluorescence, gall bladder and intestine (AID 686;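 active means a full or partial loss of lipid-probe fluorescence in the fish gall bladder, intestine or both, judged by eye; inactive means no fluorescence loss, or compound toxic to the fish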;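 further: larvae 5 to 7 days old with five fish per well; signal comes from phospholipase A2 cleavage of quenched PED6 carried via bile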). The following applies: Zebrafish larvae PED6 lipid processing, fluorescence scoring; screened at 20 µM (by protocol). A digest of the protocol: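 System: live zebrafish larvae aged 5-7 days, whole organism; measure: graded gall bladder and intestinal fluorescence inhibition per well; incubation: overnight exposure; reagent: ingested quenched lipid PED6 at 100 nM; signal: By-eye fluorescence microscopy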

Experiment [8] is described as follows: inhibitors of Sendai virus-induced IRF3 signaling, primary screen, TLR/RLR signaling modifier project, cell-based, Sendai virus stimulus, luciferase, 10K MLSCN set (AID 602276;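 active means inhibition at or above 50% at 10 µM; inactive means inhibition below 50%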;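 further: firefly luciferase from ISG56 promoter only with Renilla not read in this screen; 0% = Sendai virus plus DMSO and 100% = medium plus DMSO without virus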). The following applies: HEK293 RL24 IRF3 luciferase reporter, at 10 µM, stronger effect = higher value.
Experiment [9] can be described thus: inhibitors of poly I:C-induced TLR3 signaling, primary screen, cell-based, poly I:C stimulus, luciferase, 10K MLSCN set (AID 602277;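 active means inhibition of the reporter signal at or above 50%; inactive means inhibition below 50%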). The following applies: HEK293-TLR3 RL24 IRF3 luciferase reporter, at 10 µM, stronger effect = higher value. On the technique in general: In a reporter assay the amount or activity of a reporter protein is the signal.

Active and inactive are the calls of the source.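 How the source made its calls, unless noted: active means NADPH fluorescence slope more negative than the mean of all samples by about 3 SD, 99.7% confidence; inactive means the rest.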

Chain of Voltage-gated potassium channel subunit beta-2 (Rattus norvegicus) (P62483 whole entry, looked up): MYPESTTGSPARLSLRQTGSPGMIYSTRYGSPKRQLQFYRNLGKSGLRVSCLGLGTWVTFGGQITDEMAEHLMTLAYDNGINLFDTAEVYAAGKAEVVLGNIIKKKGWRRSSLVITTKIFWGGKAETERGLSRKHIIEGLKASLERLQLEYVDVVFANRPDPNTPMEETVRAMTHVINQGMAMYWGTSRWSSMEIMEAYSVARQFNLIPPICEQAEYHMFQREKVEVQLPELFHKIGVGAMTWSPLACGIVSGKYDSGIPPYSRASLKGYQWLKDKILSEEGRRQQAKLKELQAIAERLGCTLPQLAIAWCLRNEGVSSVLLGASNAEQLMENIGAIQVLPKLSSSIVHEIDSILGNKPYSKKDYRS
Chain of Alpha-2C adrenergic receptor (Homo sapiens) (P18825 whole entry, looked up): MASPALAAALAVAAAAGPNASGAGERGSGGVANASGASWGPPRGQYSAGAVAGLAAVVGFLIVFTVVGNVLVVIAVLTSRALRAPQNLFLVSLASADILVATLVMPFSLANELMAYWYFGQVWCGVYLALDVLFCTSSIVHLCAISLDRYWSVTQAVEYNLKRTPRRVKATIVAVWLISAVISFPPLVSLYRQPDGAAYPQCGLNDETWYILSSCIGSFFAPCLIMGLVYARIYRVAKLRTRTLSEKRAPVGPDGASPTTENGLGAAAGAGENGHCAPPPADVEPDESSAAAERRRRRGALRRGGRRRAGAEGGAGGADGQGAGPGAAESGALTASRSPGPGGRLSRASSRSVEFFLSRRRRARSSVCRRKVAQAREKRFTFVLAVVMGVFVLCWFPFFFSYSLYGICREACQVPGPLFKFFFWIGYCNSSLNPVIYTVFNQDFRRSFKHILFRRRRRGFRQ

As to `COc1cc(C(=O)NCC(=O)OCC(=O)c2ccc[nH]2)cc(OC)c1OC`, in experiment [1], the cell count was 383. Further, the inhibition in [1] is -23% (inactive); in experiment [3] it was -64.2% (inactive); in [8], 13.9% (inactive); in experiment [9], 16.7% (inactive). Moreover, in experiment [2], the inhibition of aggregation is 10.7% (inactive). Moreover, the figures for the nuclei count in experiment [2] and in experiment [3] were 101% and 107%, respectively. Further, the fluorescence slope in experiment [4] is -0.458 (inactive). In addition, in experiment [5], the NADPH fluorescence slope was -4.1e-05 (inactive). Moreover, the slope in experiment [6] is 0.00501 (inactive). In addition, in experiment [7], the call was inactive.

Turning to `COCCN(CCOC)C(=O)CCn1c(=O)oc2ccccc21`, the cell count in [1] amounted to 589. For the same molecule, the inhibition in experiment [1] is 3.3% (inactive); in experiment [3] it was 37.7% (inactive); in experiment [8], 17.5% (inactive); in experiment [9], 8.78% (inactive). In addition, the inhibition of aggregation in experiment [2] was 2.1% (inactive). The nuclei count is 107% in experiment [2] and 100% in experiment [3]. Moreover, the fluorescence slope in experiment [4] was -0.462 (inactive). In [5], the NADPH fluorescence slope is -5.7e-05 (inactive). Also, in [6], the slope is 0.00623 (inactive). Further, in [7], the molecule was called inactive.

In the case of `O=C(O)C(c1ccccc1)N1CCCC1` (stereo unspecified), the cell count in experiment [1] is 643. Besides, the inhibition in experiment [1] is 3.4% (inactive); in experiment [3] it was -110% (inactive); in [8], 13% (inactive); in experiment [9] it was 8.7% (inactive). For the same molecule, in experiment [2], the inhibition of aggregation is -1.7% (inactive). The figures for the nuclei count in experiment [2] and in experiment [3] were 108% and 104%, respectively. Further, the fluorescence slope in experiment [4] is -0.291 (inactive). In addition, the NADPH fluorescence slope in experiment [5] was -6.9e-06 (inactive). Further, the slope in experiment [6] is 0.00482 (inactive). In addition, in [7], the result was inactive.

`COc1ccc(C(=O)NCCC(C)C)cc1S(=O)(=O)N1CCOCC1`: the cell count in experiment [1] is 229. The inhibition was -32.8% (inactive) in experiment [1], 25.8% (inactive) in [3], 17.2% (inactive) in experiment [8] and 19.8% (inactive) in [9]. The inhibition of aggregation in [2] was 0.6% (inactive). Besides, the nuclei count in experiment [2] was 66.7%; in experiment [3] it was 109%. Further, the fluorescence slope in experiment [4] was -0.355 (inactive). Further, the NADPH fluorescence slope in [5] is 6.5e-06 (inactive). The slope in experiment [6] is 0.00454 (inactive). Further, the outcome in experiment [7] was inactive.

On to `O=C(NCc1cccs1)c1cc2c(s1)CS(=O)(=O)C2`, for which the cell count in experiment [1] worked out at 618. Further, the inhibition is -3% (inactive) in experiment [1], -42.8% (inactive) in [3], 23.3% (inactive) in experiment [8] and 87% (active) in experiment [9]. In addition, the inhibition of aggregation in experiment [2] was -17.1% (inactive). Also, the nuclei count in experiment [2] is 101%; in [3] it was 113%. Further, the fluorescence slope in [4] was -0.32 (inactive). Besides, in [5], the NADPH fluorescence slope is -4.2e-06 (inactive). In [6], the slope is 0.00763 (inactive). In addition, the result in experiment [7] was inactive.

Regarding `CCOCCCN(Cc1cc2cc(C)cc(C)c2[nH]c1=O)C(=O)N(CC)CC`, the cell count in [1] was found to be 320. Further, the inhibition in [1] was 4.5% (inactive); in [3], -15.3% (inactive); in experiment [8], -10.7% (inactive); in experiment [9], -6.77% (inactive). The inhibition of aggregation in experiment [2] was 2.5% (inactive). Also, the nuclei count in experiment [2] amounted to 92.2%; in [3], 106%. In addition, the fluorescence slope in [4] is -0.423 (inactive). Also, the NADPH fluorescence slope in experiment [5] is -3.6e-05 (inactive). Further, the slope in experiment [6] is 0.00543 (inactive). Also, the molecule was classed as inactive in [7].

In the case of `O=C(c1nn2cccnc2c1Cl)N1CCN(c2ccccc2)CC1`, the cell count in experiment [1] was found to be 344. In addition, the inhibition in experiment [1] was 3.6% (inactive); in experiment [3] it was -45.6% (inactive); in experiment [8], 11.4% (inactive); in experiment [9] it was 1.58% (inactive). Further, in [2], the inhibition of aggregation is -7.7% (inactive). Further, the values for the nuclei count in experiment [2] and in experiment [3] were 80.1% and 94.5%, respectively. In experiment [4], the fluorescence slope is -0.424 (inactive). Moreover, the NADPH fluorescence slope in experiment [5] was -2.5e-05 (inactive). In addition, the slope in experiment [6] is 0.00475 (inactive). In addition, the call in experiment [7] was inactive.

As to `Cc1nc2ccc(C(=O)O)cc2c2c1CC(C)S2` (stereo unspecified), the cell count in experiment [1] is 462. Moreover, the inhibition in experiment [1] is -3.8% (inactive); in experiment [3], -20.4% (inactive); in experiment [8] it was 13.9% (inactive); in experiment [9] it was 11.7% (inactive). Also, the inhibition of aggregation in experiment [2] is -4% (inactive). The nuclei count in experiment [2] worked out at 106%; in [3] it was 104%. In addition, the fluorescence slope in [4] is -0.38 (inactive). Moreover, the NADPH fluorescence slope in experiment [5] is -4.3e-05 (inactive). Moreover, the slope in [6] was 0.00518 (inactive). Further, the molecule was classed as inactive in experiment [7].

In the case of `COc1ccccc1C(=O)NCC(c1cccnc1)N(C)C` (stereo unspecified), the cell count in [1] amounted to 776. Besides, the inhibition was -2.2% (inactive) in [1], 1.4% (inactive) in [3], 10.3% (inactive) in experiment [8] and 4.98% (inactive) in experiment [9]. In addition, in experiment [2], the inhibition of aggregation was -39.1% (inactive). The nuclei count in [2] came out at 112%; in [3] it was 122%. In experiment [4], the fluorescence slope was -0.422 (inactive). For the same molecule, the NADPH fluorescence slope in [5] is -5.3e-05 (inactive). The slope in [6] was 0.00557 (inactive). Moreover, the molecule was called inactive in experiment [7].

Regarding `COC(=O)c1ccc2c(=O)n(NC(C)=O)c(=S)[nH]c2c1`, the cell count in experiment [1] amounted to 627. Also, the inhibition in [1] was 8.7% (inactive); in [3] it was -73.1% (inactive); in experiment [8] it was 2.98% (inactive); in [9] it was -0.555% (inactive). Further, in experiment [2], the inhibition of aggregation was -5% (inactive). The nuclei count stood at 108% in experiment [2] and 114% in [3]. Further, the fluorescence slope in experiment [4] was -0.367 (inactive). For the same molecule, in experiment [5], the NADPH fluorescence slope was -6.6e-05 (inactive). The slope in experiment [6] was 0.00487 (inactive). Moreover, in [7], the result was inactive.

`Cc1ccc2cc(C(c3nnnn3C3CCCC3)N3CCN(c4ccc(F)cc4)CC3)c(=O)[nH]c2c1` (stereo unspecified): the cell count in experiment [1] came out at 586. Besides, the inhibition was 7.2% (inactive) in experiment [1], -31.9% (inactive) in experiment [3], 23.2% (inactive) in experiment [8] and 34.2% (inactive) in experiment [9]. In addition, the inhibition of aggregation in experiment [2] is -4.3% (inactive). Moreover, the nuclei count in experiment [2] amounted to 99.8%; in [3] it was 130%. Moreover, the fluorescence slope in [4] is -0.372 (inactive). In [5], the NADPH fluorescence slope is -4.7e-05 (inactive). For the same molecule, the slope in experiment [6] was 0.00624 (inactive). Also, the outcome in [7] was “inactive; toxic”.

As for `O=C(NC1CCCCC1NC(=O)c1ccco1)c1ccco1` (stereo unspecified), the cell count in [1] amounted to 726. Moreover, the inhibition was 10.2% (inactive) in [1], 65.3% (inactive) in experiment [3], -10.8% (inactive) in experiment [8] and -8.21% (inactive) in experiment [9]. Also, the inhibition of aggregation in experiment [2] was -7.6% (inactive). Further, the nuclei count is 108% in experiment [2] and 112% in experiment [3]. The fluorescence slope in [4] was -0.384 (inactive). For the same molecule, the NADPH fluorescence slope in experiment [5] is -1.6e-05 (inactive). Further, the slope in [6] was 0.00439 (inactive). The result in experiment [7] was inactive.

For `Cc1cc(C)cc(NC(=O)CN(C)S(=O)(=O)c2cnc[nH]2)c1`, the cell count in experiment [1] was 484. Besides, the inhibition in experiment [1] is 8.7% (inactive); in experiment [3] it was 0.4% (inactive); in experiment [8] it was 1.14% (inactive); in [9], 2.32% (inactive). Besides, the inhibition of aggregation in [2] is -24% (inactive). The nuclei count was 110% in experiment [2] and 100% in experiment [3]. For the same molecule, the fluorescence slope in experiment [4] is -0.406 (inactive). For the same molecule, in experiment [5], the NADPH fluorescence slope was -3.6e-05 (inactive). In addition, the slope in experiment [6] was 0.00489 (inactive). The molecule was called inactive in [7].

As usually defined, the inhibition is the drop in the measured response relative to a control, in per cent.
